CaV13 ICDI inh: Disruptors of the CACNA1D IQ motif to Ca2+-dependent inactivation inhibitor domain association, primary screening, Förster resonance energy transfer in intact living …; 0.098% of 340,000 active; inhibition, % at 12.3 µM; HEK cells, CFP/YFP FRET ICDI-IQ, plate reader, 10 min; percent FRET-ratio fall versus neutral wells;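 active means mean replicate inhibition of at least 30% and at least 1% of replicates passing that level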;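 further: 0% = median of the neutral control wells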
GAA850 FXN act: frataxin GAA850 promoter activation; HEK293 lucGAA850 FXN promoter luciferase reporter, 24 h; percent of 10 µM SAHA response; activation, % at 6 µM; 0.56% of 360,000 active;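 active means activation above the average of all compounds screened plus 3 SD, cutoff fixed separately per campaign, cut at about 7.5% in these data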;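 further: 0% = DMSO wells and 100% = 10 µM SAHA wells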
GSIS activator: primary screen for activators of insulin secretion dependent on glucose, INS-1E cells, GLuc reporter luminescence. INS-1E GLuc reporter insulin secretion, 2-3 h. 0.61% of 370,000 active. activation, % at 16.6 µM. AID 743287;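 active means lowest replicate activation of at least 40%, so every replicate reaches that level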;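 further: 0% = median of neutral control wells and 100% = median of IBMX positive control wells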
XiGFP reactiv: activators of X-chromosome reactivation in mouse fibroblasts | XiGFP mouse fibroblasts, % GFP-positive cells imaging, 3 d; cells co-treated with 5-aza-dC sensitizer; scaled so ellipticine positive control = 100% | 0.055% of 360,000 active | AID 743238 | activation, % at 7.58 µM;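 active means mean normalized replicate activation at least 10% and every replicate at or above 10%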;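 further: 0% = median of on-plate neutral control wells and 100% = ellipticine 6 µM median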
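Material: XiGFP fibroblasts, SV40-immortalized; Buffer or medium: DMEM containing 5-aza-dC; Compound dosing: single point; Times: 3 days compound exposure.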
GAA30 FXN cntr: counter-screen for GAA850 frataxin promoter activators: GAA30 promoter activation; 66% of 1,900 active; shares compounds with GAA850 FXN act; HEK293 lucGAA30 FXN promoter luciferase, 24 h; DMSO = 0%, 5 µM ipriflavone = 100%; activation, % at 6 µM;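 active means mean activation above the mean of solvent-only control wells plus 3 SD, cut at about 22% in these data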;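 further: counterscreen of GAA850 promoter hits where activity marks nonselective or luminescence artifacts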
FXN GAA850 conf: confirmation of GAA850 frataxin (FXN) promoter activators; shares compounds with GAA850 FXN act; HEK293 lucGAA850 FXN promoter luciferase reporter, 24 h; 100% = activation by SAHA; activation, % at 6 µM; 86% of 1,900 active; AID 588351;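 active means mean activation above a set limit taken from the primary screen, cut at about 8% in these data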;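 further: 0% = DMSO wells and 100% = 10 µM SAHA wells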
An asterisk follows results filed as active; nt = not tested or not shown. Most compounds without a hit are left out; they make up all but 1% or so of the library.

SMILES | CaV13 ICDI inh | GAA850 FXN act | GSIS activator | XiGFP reactiv | GAA30 FXN cntr | FXN GAA850 conf
CCN1[C@@H]2c3ccc(-c4ccc(OC)cc4)c(=O)n3C[C@H]1[C@H](CO)[C@H]2C(=O)OC | nt | nt | 3 | 0 | nt | nt
Cc1[nH]c2ccc(OC(F)(F)F)cc2c1CCNCc1cccc([N+](=O)[O-])c1 | -4 | 5 | -19 | 0 | nt | nt
CC(=NNC(=S)N1CC2CCC(CC2)C1)c1nccs1 | -6 | 12* | 5 | 0 | -66 | 4
O=C(O)[C@H]1[C@H](CO)[C@H]2Cn3c(ccc(-c4cccc(F)c4)c3=O)[C@@H]1N2CCc1ccccc1 | nt | nt | 5 | 0 | nt | nt
CN(C)[C@@H]1C(=O)C(C(N)=O)=C(O)[C@@]2(O)C(=O)C3=C(O)c4c(O)ccc(Cl)c4[C@@](C)(O)[C@H]3C[C@@H]12 | nt | 13* | 1 | nt | 41* | 15*
C/C1=C\[C@@H](C)C/C=C/[C@H]2[C@@H]3O[C@]3(C)[C@@H](C)[C@H]3[C@H](Cc4c[nH]c5ccccc45)NC(=O)[C@]32C(=O)/C=C/C(=O)[C@@H]1O | nt | 8.8* | nt | nt | -16 | 46*
COC(=O)[C@H]1[C@H](CO)[C@H]2Cn3c(ccc(/C=C/c4ccccc4)c3=O)[C@@H]1N2Cc1ccccc1F | nt | nt | -11 | 0 | nt | nt
CCCN1[C@@H]2Cn3c(ccc(-c4cccc(C(=O)N(C)C)c4)c3=O)[C@H]1[C@@H](C(=O)OC)[C@@H]2CO | nt | nt | 8 | 0 | nt | nt
CN(C)[C@@H]1C(=O)C(C(N)=O)=C(O)[C@@]2(O)C(=O)C3=C(O)c4c(O)cccc4[C@@](C)(O)[C@H]3[C@H](O)[C@@H]12 | -5 | 2 | nt | 0 | nt | nt
OC12ONC(c3ccccn3)C1N1CCC2CC1 (stereo not drawn) | -5 | 18* | 12 | 0 | 34* | 16*
Cc1ccc(-c2nc3ccc(Cl)cc3n2OC(=O)N(C)C)cc1 | nt | 7.7* | nt | nt | 109* | 41*
CCN[C@@H](C)Cc1cccc(C(F)(F)F)c1 | nt | 14* | 17 | nt | 12 | 6
CCN(C)C(C)Cc1cccc(C(F)(F)F)c1 (stereo not drawn) | nt | nt | 17 | nt | nt | nt
Nc1cc(Cl)c2nonc2c1[N+](=O)[O-] | -5 | 43* | 72 | 2 | 14 | 86*
COc1cc2nc(CN3CC=C(c4ccccc4)CC3)[nH]c(=O)c2cc1OC | -6 | 22* | 24 | 1 | 77* | 61*
Cc1[nH]c2ccc(OC(F)(F)F)cc2c1CCNCc1ccc(Cl)cc1 | -21 | 13* | 214* | 0 | 10 | 8.9*
COc1cc(C)c(CN2CC=C(c3ccc(F)cc3)CC2)cc1C | -4 | 0 | -25 | 0 | nt | nt
COC(=O)[C@@H]1[C@@H](CO)[C@@H]2Cn3c(ccc(C4=CCCC4)c3=O)[C@H]1N2S(=O)(=O)c1cn(C)cn1 | nt | nt | -5 | 0 | nt | nt
